IC50 data for 19 compounds are collected here from ChEMBL document CHEMBL3804753, “Substituted quinolines as noncovalent proteasome inhibitors” (Bioorg Med Chem, 2016).

pIC50: −log10 of the molar value.

The first assay concerns the target T1, Proteasome Macropain subunit MB1 (Homo sapiens, UniProt P28074).
T1 sequence (P28074 whole entry): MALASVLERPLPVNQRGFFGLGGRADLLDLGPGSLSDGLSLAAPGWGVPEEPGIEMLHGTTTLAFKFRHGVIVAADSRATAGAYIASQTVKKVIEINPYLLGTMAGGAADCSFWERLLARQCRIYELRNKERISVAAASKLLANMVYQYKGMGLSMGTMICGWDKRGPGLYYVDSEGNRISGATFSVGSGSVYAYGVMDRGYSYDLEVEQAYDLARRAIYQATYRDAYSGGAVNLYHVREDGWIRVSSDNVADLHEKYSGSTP
Description: Inhibition of human 20S proteasome chymotryptic-like activity using Suc-LLVY-AMC as substrate measured for 30 mins by fluorescence assay. In outline: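 Purified human 20S proteasome (1 nM) in 50 mM Tris-HCl pH 7.5 with 0.03% SDS and 50 μM fluorogenic substrate (Suc-LLVY-AMC for CT-L, Z-ARR-AMC for T-L, Z-LLE-AMC for casp-L), 37 °C. Maximum fluorescence increase per minute gave specific activity; IC50 taken from the linear portion of the curves.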
In turn, `Cc1nc2ccccc2cc1C1=CCCCC1` gave a pIC50 of less than 4.60.

The compound `CN(C)c1ccc2ncc(C(C)(C)C)cc2c1` showed a pIC50 of less than 4.60.

As to `Cc1nc2ccc(Br)cc2cc1-c1ccccc1`, the pIC50 is less than 4.60.

For `C=C(C)c1cc2c(C)cc(C)cc2nc1CC`, the pIC50 is less than 4.60.

On to `Cc1nc2ccc(N3CCCCC3)cc2cc1C1=CCCCC1`, for which the negative logarithm of the IC50 (pIC50) is 5.27.

The compound `Cc1nc2ccc(N3CCOCC3)cc2cc1C1=CCCCC1` gave a pIC50 of 5.04.

Consider `Cc1ccc2ccccc2n1` [QUINALDINE], for which the pIC50 was less than 4.60.

Compound `Cc1nc2ccc(F)cc2cc1C1=CCCCC1` showed a pIC50 of less than 4.60.

`Cc1nc2cc(Br)cc(Br)c2cc1C1=CCCCC1` gave a pIC50 of less than 4.60.

The compound `CN(C)c1ccc2nc(-c3ccccc3)c(-c3ccccc3)cc2c1` showed a pIC50 of less than 4.60.

The compound `Cc1nc2ccc(C(C)C)cc2cc1-c1ccccc1` gave a pIC50 of less than 4.60.

Take `Cc1nc2ccc(Cl)cc2cc1C1=CCCCC1`: the pIC50 is less than 4.60.

For the compound `CCCCc1ccc2cc(N(C)C)ccc2n1`, the pIC50 was less than 4.60.

In turn, `Cc1cc(C)c2cc(-c3ccccc3)c(-c3ccccc3)nc2c1` had a pIC50 of less than 4.60.

For `Cc1cnc2ccccc2c1`, the pIC50 is less than 4.60.

Regarding `Cc1nc2cc(Cl)cc(Cl)c2cc1C1=CCCCC1`, the pIC50 is less than 4.60.

Compound `COc1ccc2nc(C)c(C3=CCCCC3)cc2c1` gave a pIC50 of less than 4.60.

For the compound `c1ccc(-c2cnc3ccccc3c2)cc1`, the pIC50 was less than 4.60.

In the next assay the target is T1, Proteasome Macropain subunit MB1. Description: Inhibition of human 20S proteasome chymotryptic-like activity using Suc-LLVY-AMC as substrate assessed as fluorescence quinching control by fluorescence assay.
On to `CN(C)c1ccc2nc(-c3ccccc3)c(-c3ccccc3)cc2c1`, for which the pIC50 is 5.64.

System in a further assay: not listed separately
Description: Inhibition of human 20s proteasome in human TNFalpa stimulated NF-kappaB-luc expressing HeLa cells assessed as suppression of NF-kappaB mediated gene expression preincubated for 30 min followed by TNFalpha stimulation measured after 8 hrs by steady-Glo luciferase assay. The class given is cell-based. Summed up: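 HeLa NF-κB-luc cells were seeded in DMEM with 5% FBS and hygromycin B. After 24 h the medium was swapped for serum-free DMEM with antibiotics. Cells were pretreated 30 min at 37 °C, 5% CO2 with compound (final 50, 25, 12.5, 6.25, 3.13, 1.56 μM), vehicle 1% DMSO, or 50 μM MG-132 as positive control. TNF-α (25 ng/mL final) was then added for 8 h. Firefly luciferase was read by Steady-Glo, normalized to TNF-α stimulation. Average of 2 independent experiments.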
Regarding `Cc1cc(C)c2cc(C3=CCCCC3)c(C)nc2c1`, the pIC50 was 4.92.

A word on the pIC50: it is the negative decadic logarithm of the IC50, by convention in mol/L.
